In ChEMBL document CHEMBL3526126, “Amide hydrolysis of a novel chemical series of microsomal prostaglandin E synthase-1 inhibitors induces kidney toxicity in the rat” (Drug Metab Dispos, 2013):

What was measured:
[1] = Drug metabolism in Sprague-Dawley rat hepatocytes assessed as amide hydrolysis at 1 to 10 uM by LC-MS analysis; type: ADME, cell-based, Hepatocyte
How it was run: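 Hepatocytes at 1 × 10^6 cells/ml in William's medium incubated at 37°C with gentle shaking under 5% CO2. Substrate was at […]. Metabolites were analysed by LC-MS.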

Rattus norvegicus [2] = assay: Toxicity in Wistar Hannover rat kidney assessed as crystals in urine at 76 to 230 umol/kg, po qd administered for 7 days measured on day 7 by hematoxylin/eosin staining-based light microscopic analysis; type: organism-based; conditions: in vivo, 168 h
[3] = Cmax in Sprague-Dawley rat at 70 umol/kg, po qd administered for 7 days measured on day 7; type: ADME, organism-based; design: dose 70 umol/kg, route oral; conditions: in vivo
How it was run: (§1)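 Toxicity study 2: 2 female satellite rats per dose group. Dosing was once daily by oral gavage (10 ml/kg) for 7 days. Tail-vein EDTA blood was taken at 2, 4, 6, 7 and 24 h on day 1 and on day 7, then chilled and centrifuged to plasma. Parent and M1 were quantified by LC-MS/MS, with M1 measured in negative electrospray mode.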

[4] = Cmax in Sprague-Dawley rat at 200 umol/kg, po qd administered for 7 days measured on day 7; type: ADME, organism-based; design: dose 200 umol/kg, route oral; conditions: in vivo; how it was run: as §1
[5] = AUC (0 to 24 hrs) in Sprague-Dawley rat at 70 umol/kg, po qd administered for 7 days measured on day 7; type: ADME, organism-based; design: time < 24 hr, dose 70 umol/kg, route oral; conditions: plasma; how it was run: as §1
[6] = AUC (0 to 24 hrs) in Sprague-Dawley rat at 200 umol/kg, po qd administered for 7 days measured on day 7; type: ADME, organism-based; design: dose 200 umol/kg, time < 24 hr, route oral; conditions: plasma; how it was run: as §1
Rattus norvegicus [7] = assay: Toxicity in Wistar Hannover rat kidney assessed as increase in plasma urea level at >= 500 to 1000 umol/kg, po qd administered for 7 days measured on day 7; type: organism-based; conditions: in vivo, 168 h
How it was run: (§2)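 Wistar Hannover rats, about 8 weeks old, were acclimatized about 2 weeks and randomized by body weight. Dosing was by oral gavage (10 ml/kg) once daily for 7 days, with vehicle controls. At the end of dosing, plasma (lithium heparin) was taken from the orbital plexus under isoflurane/oxygen anaesthesia, and urea and creatinine were measured.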

Rattus norvegicus [8] = assay: Toxicity in Wistar Hannover rat kidney assessed as increase in plasma creatinine level at >= 500 to 1000 umol/kg, po qd administered for 7 days measured on day 7; type: organism-based; conditions: in vivo, 168 h; how it was run: as §2
[9] = Cmax in Wistar Hannover rat at 70 umol/kg, po qd measured on day 1; conditions: in vivo
[10] = Cmax in Wistar Hannover rat at 200 umol/kg, po qd measured on day 1; conditions: in vivo
[11] = AUC (0 to 24 hrs) in Wistar Hannover rat at 70 umol/kg, po qd measured on day 1; conditions: plasma
[12] = AUC (0 to 24 hrs) in Wistar Hannover rat at 200 umol/kg, po qd measured on day 1; conditions: plasma
Rattus norvegicus [13] = assay: Toxicity in Wistar Hannover rat kidney assessed as pathophysiological changes at 70 to 500 umol/kg, po qd administered for 7 days measured on day 7; conditions: in vivo, 168 h
Rattus norvegicus [14] = assay: Drug metabolism in Wistar Hannover rat assessed as formation of benzene-1,2-disulfonamide metabolite M1 in plasma at 500 umol/kg, po qd administered for 7 days measured on day 7 by radio monitoring method; type: ADME, organism-based; conditions: in vivo, 168 h
Prostaglandin E synthase = target: T1, Prostaglandin E synthase (Homo sapiens, UniProt O14684); assay: Inhibition of human mPGES-1 by whole blood assay
T1 sequence (O14684 whole entry): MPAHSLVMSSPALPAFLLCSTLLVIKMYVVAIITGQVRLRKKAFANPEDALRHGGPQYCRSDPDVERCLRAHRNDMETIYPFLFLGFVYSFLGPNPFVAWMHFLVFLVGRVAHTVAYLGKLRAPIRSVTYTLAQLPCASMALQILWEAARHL

[15] = Cmax in Sprague-Dawley rat at 170 umol/kg, po qd administered for 7 days measured on day 7; type: ADME, organism-based; design: dose 170 umol/kg, route oral; conditions: in vivo; how it was run: as §1
[16] = Cmax in Sprague-Dawley rat at 500 umol/kg, po qd administered for 7 days measured on day 7; type: ADME, organism-based; design: dose 500 umol/kg, route oral; conditions: in vivo; how it was run: as §1
[17] = AUC (0 to 24 hrs) in Sprague-Dawley rat at 170 umol/kg, po qd administered for 7 days measured on day 7; type: ADME, organism-based; design: time < 24 hr, dose 170 umol/kg, route oral; conditions: plasma; how it was run: as §1
[18] = AUC (0 to 24 hrs) in Sprague-Dawley rat at 500 umol/kg, po qd administered for 7 days measured on day 7; type: ADME, organism-based; design: dose 500 umol/kg, time < 24 hr, route oral; conditions: plasma; how it was run: as §1
Rattus norvegicus [19] = assay: Toxicity in Wistar Hannover rat kidney assessed as crystals in urine at 500 umol/kg, po qd administered for 7 days measured on day 7; type: organism-based; conditions: in vivo, 168 h
[20] = Cmax in Wistar Hannover rat at 170 umol/kg, po qd measured on day 1; conditions: in vivo
[21] = Cmax in Wistar Hannover rat at 500 umol/kg, po qd measured on day 1; conditions: in vivo
[22] = AUC (0 to 24 hrs) in Wistar Hannover rat at 170 umol/kg, po qd measured on day 1; conditions: plasma
[23] = AUC (0 to 24 hrs) in Wistar Hannover rat at 500 umol/kg, po qd measured on day 1; conditions: plasma

Q: Which results are given for `COc1cc(C(=O)NS(=O)(=O)c2ccccc2S(N)(=O)=O)ccc1C#CC1CC1`?
A: Drug metabolism [1]: metabolite_not_detected; Activity (Rattus norvegicus [2]): Non-toxic; Cmax [3]: 50 µM; Cmax [4]: 110 µM; AUC at 24 h [5]: 550 µM·h; AUC at 24 h [6]: 1070 µM·h; Activity (Rattus norvegicus [7]): Non-toxic; Activity (Rattus norvegicus [8]): Non-toxic; Cmax [9]: 50 µM; Cmax [10]: 90 µM; AUC(0-t) at 24 h [11]: 610 µM·h; AUC(0-t) at 24 h [12]: 970 µM·h; Activity (Rattus norvegicus [13]): Non-toxic

Q: With `NS(=O)(=O)c1ccccc1S(=O)(=O)N[14C](=O)c1ccc(C#Cc2ccccc2)cc1` as the compound, how does the Drug metabolism (Rattus norvegicus [14]) read?
A: metabolite_detected

Q: What does the source list for `CC(C)C#Cc1ccc(C(=O)NS(=O)(=O)c2ccccc2S(N)(=O)=O)cc1OCCC(F)(F)F`?
A: Drug metabolism [1]: metabolite_not_detected; IC50 (Prostaglandin E synthase): > 2000 nM; Cmax [15]: 190 µM; Cmax [16]: 320 µM; AUC at 24 h [17]: 1600 µM·h; AUC at 24 h [18]: 3010 µM·h; Activity (Rattus norvegicus [7]): Non-toxic; Activity (Rattus norvegicus [8]): Non-toxic; Activity (Rattus norvegicus [19]): Toxic; Cmax [20]: 170 µM; Cmax [21]: 300 µM; AUC(0-t) at 24 h [22]: 1260 µM·h; AUC(0-t) at 24 h [23]: 3410 µM·h; Activity (Rattus norvegicus [13]): Non-toxic
